Measurements gathered from unrelated publications.
Lines come from different studies, so protocols differ.
Target: Serine/threonine-protein kinase TBK1 (TBK1, Homo sapiens, UniProt Q9UHD2)
Sequence (Q9UHD2 1-729, as in one of the studies): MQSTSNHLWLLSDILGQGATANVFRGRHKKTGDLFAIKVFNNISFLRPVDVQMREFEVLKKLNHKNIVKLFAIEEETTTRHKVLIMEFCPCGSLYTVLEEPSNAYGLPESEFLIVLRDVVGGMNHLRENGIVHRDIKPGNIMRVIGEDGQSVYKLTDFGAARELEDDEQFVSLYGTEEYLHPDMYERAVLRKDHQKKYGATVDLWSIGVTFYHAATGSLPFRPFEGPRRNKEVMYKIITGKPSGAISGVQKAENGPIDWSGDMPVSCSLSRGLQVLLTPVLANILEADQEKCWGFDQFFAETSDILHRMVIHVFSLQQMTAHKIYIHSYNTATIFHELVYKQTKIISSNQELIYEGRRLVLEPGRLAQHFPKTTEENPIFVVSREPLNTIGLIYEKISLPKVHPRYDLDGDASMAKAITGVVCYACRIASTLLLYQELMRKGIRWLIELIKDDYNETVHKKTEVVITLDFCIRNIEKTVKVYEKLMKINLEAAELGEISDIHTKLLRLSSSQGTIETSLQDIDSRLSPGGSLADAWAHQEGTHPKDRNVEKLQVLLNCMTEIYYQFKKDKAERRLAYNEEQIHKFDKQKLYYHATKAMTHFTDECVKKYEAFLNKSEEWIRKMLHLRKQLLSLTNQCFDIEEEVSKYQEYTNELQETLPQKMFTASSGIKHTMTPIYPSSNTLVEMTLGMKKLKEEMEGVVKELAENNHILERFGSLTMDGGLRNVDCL

C=CC(=O)N1CCC([C@@H]2CCNc3c(C(N)=O)c(-c4ccc(Oc5ccccc5)cc4)nn32)CC1  inhibition (enzyme activity, inhibitor; 1 µM): 15%
C[C@H]1CC[C@H](n2c3cnccc3c3cnc(Nc4ccc5c(n4)CCN(C(=O)CO)C5)nc32)CC1  remaining signal (cell-free assay; 1 µM): 100%
C#Cc1cc(-c2cc(Nc3nc(N[C@@H](C)c4ccc(F)cn4)ncc3Cl)n[nH]2)ccc1C=O  inhibition (enzyme activity, inhibitor; 0.2 µM): 5.56%
Cc1cc(O)c(-c2ccc([C@@H](C)CN(C)C)cc2)c2c1[nH]c(=O)c1sccc12  inhibition (enzyme activity, inhibitor; 0.1 µM): -4.68%
CC(C)S(=O)(=O)c1ccc2nccc(Nc3ccc4sc(C5CCCC5)nc4c3)c2c1  activity vs control (enzyme activity, inhibitor; 1 µM): 114%
CCCCC(=O)Nc1ccc(-c2ccc3ncn(CCC)c(=O)c3c2)cn1  remaining binding (binding, competition with immobilised ligand; 0.5 µM): 100%
CC#CC(=O)N1CCC[C@H]1c1nc(-c2ccc(C(=O)Nc3ccccn3)cc2)c2c(N)nccn12  inhibition (enzyme activity, inhibitor; 1 µM): 5%
COc1ccc2[nH]c3c4[nH]c5ccc(OC)cc5c4c4c(c3c2c1)C(=O)NC4=O  remaining binding (binding; 1 µM): 59%
